Here are results for three compounds from ChEMBL document CHEMBL1914459 (Bioorg Med Chem Lett, 2011).

Molecules are shown by their SMILES. The source made the active and inactive calls.

Series [1] has as its target T1, Prostaglandin D2 receptor 2 (Homo sapiens, UniProt Q9Y5Y4).
T1 sequence (Q9Y5Y4 whole entry): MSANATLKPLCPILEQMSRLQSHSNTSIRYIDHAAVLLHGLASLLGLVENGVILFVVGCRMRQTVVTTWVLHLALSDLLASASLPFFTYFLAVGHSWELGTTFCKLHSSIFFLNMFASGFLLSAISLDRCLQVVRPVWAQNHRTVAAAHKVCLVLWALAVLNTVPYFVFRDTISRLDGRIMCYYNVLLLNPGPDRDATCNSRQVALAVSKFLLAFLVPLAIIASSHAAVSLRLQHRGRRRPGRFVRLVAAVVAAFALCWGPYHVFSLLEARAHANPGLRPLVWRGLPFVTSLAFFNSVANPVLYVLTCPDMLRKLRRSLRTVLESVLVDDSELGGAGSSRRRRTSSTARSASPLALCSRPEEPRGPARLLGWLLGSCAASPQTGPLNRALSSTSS
Briefly: Displacement of [3H]PGD2 from human CRTH2 receptor. The essentials: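 Radioligand binding with ³H-PGD₂ as the labelled ligand; IC₅₀ reported as mean of n >2 measurements.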
(In general: In a radioligand displacement assay an active substance lowers the binding of a labelled ligand.)

The nature of series [2]: Inhibition of human recombinant aldose reductase 2 after 15 mins by spectrophotometry analysis.
Series [3] is described as follows: Intrinsic clearance in rat hepatocytes assessed as per 1 x 10^6 cells.
In another series the target is Cytochrome P450 2C9 (Homo sapiens, UniProt P11712). In words: Inhibition of CYP2C9. It counts as ADME.
Cytochrome P450 2C9, sequence (P11712 whole entry): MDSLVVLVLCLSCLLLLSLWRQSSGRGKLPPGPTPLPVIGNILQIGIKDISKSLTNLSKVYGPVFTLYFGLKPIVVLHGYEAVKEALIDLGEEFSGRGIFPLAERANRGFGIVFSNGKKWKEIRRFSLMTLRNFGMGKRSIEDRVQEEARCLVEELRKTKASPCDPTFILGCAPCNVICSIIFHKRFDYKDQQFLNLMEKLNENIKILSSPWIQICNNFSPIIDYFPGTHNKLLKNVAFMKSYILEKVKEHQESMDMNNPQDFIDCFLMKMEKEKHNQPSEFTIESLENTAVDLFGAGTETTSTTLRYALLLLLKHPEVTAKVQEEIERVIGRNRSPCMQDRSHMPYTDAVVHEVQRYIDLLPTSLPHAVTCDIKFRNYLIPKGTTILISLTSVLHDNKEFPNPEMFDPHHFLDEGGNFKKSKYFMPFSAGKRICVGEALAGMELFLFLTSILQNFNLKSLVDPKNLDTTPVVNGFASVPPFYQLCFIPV
Another series deals with T2, Cytochrome P450 1A2 (Homo sapiens, UniProt P05177).
T2 sequence (P05177 whole entry): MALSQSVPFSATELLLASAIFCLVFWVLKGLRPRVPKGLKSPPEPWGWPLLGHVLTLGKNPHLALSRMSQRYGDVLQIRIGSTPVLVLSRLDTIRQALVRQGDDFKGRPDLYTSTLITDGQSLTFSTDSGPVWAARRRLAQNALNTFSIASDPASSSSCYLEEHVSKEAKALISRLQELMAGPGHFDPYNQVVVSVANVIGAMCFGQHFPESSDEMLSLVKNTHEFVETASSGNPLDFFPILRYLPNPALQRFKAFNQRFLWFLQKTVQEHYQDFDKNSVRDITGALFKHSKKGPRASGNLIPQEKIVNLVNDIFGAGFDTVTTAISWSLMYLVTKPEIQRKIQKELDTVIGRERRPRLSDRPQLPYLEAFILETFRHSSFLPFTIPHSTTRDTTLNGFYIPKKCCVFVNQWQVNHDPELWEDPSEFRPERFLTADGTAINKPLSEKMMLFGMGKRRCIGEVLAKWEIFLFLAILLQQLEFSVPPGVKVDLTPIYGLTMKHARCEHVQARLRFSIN
Briefly: Inhibition of CYP1A2. It counts as ADME.

Another series has as its target Cytochrome P450 2D6 (Homo sapiens, UniProt P10635). In words: Inhibition of CYP2D6. Format: ADME.
A further series concerns the target Cytochrome P450 3A4 (Homo sapiens, UniProt P08684). In words: Inhibition of CYP3A4. Format: ADME.
Series [4] in a line: Lipophilicity, log D of the compound at pH 7.4. The note with it: buffer.
For series [5], the target named is T3, Thromboxane A2 receptor (Homo sapiens) (UniProt P21731).
T3 sequence (whole entry): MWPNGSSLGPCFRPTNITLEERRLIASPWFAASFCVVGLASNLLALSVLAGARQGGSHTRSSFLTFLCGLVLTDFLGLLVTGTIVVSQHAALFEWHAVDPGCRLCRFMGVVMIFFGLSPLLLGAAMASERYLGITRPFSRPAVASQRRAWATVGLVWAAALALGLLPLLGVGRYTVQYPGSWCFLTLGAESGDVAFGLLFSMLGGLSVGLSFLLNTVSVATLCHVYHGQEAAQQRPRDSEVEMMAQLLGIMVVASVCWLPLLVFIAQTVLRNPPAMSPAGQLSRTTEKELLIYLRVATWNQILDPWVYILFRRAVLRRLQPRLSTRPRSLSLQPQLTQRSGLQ
In words: Antagonist activity at prostanoid TP receptor assessed as inhibition of arachidonic acid-induced platelet aggregation at >/= 1 uM. Format: functional.

Series [6] can be described thus: Clearance in Sprague-Dawley rat at 1 mg/kg, iv. Format: ADME, organism-based. On the set-up: dose 1 mg/kg, route intravenous. As to conditions: in vivo.
Series [7] is described as follows: Volume of distribution at steady state in Sprague-Dawley rat at 1 mg/kg, iv. As to conditions: in vivo, read-out: Vdss. Also noted: dose 1 mg/kg, route intravenous. It counts as ADME, organism-based.
A short description of series [8]: Half life in Sprague-Dawley rat at 1 mg/kg, iv. It counts as ADME, organism-based. On the set-up: dose 1 mg/kg, route intravenous. As to conditions: in vivo.
Series [9] is described as follows: Oral bioavailability in Sprague-Dawley rat at 4 mg/kg. Format: ADME, organism-based. As to conditions: in vivo.
For series [10], the target named is T4, Prostaglandin D2 receptor (Homo sapiens) (UniProt Q13258).
T4 sequence (whole entry): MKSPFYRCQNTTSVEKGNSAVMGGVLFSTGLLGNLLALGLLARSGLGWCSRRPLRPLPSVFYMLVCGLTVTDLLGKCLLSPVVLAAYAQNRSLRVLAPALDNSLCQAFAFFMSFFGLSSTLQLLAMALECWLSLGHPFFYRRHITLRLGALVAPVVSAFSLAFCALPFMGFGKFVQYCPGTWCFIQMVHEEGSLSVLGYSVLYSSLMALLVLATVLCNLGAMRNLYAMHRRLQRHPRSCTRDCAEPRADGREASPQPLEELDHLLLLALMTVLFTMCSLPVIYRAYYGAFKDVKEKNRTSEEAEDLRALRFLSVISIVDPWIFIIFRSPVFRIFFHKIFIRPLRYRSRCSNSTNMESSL
Briefly: Antagonist activity at prostanoid DP1 receptor. Format: functional.

Series [11] concerns the target Prostaglandin G/H synthase 1 (Homo sapiens) (UniProt P23219). In words: Inhibition of COX1 assessed as inhibition of arachidonic acid-induced platelet aggregation at >/= 1 uM.
In series [12] the target is T1, Prostaglandin D2 receptor 2. In words: Antagonist activity against human CRTh2 receptor in human eosinophils assessed as inhibition of DK-PGD2-induced CD11b expression. It counts as functional.
Series [13] shares this target. Briefly: Antagonist activity at human CRTh2 receptor expressed in HEK cells assessed as inhibition of PGD2-induced calcium flux. It counts as functional, cell-based, HEK293. (In general: Calcium flux is commonly read through the fluorescence of an indicator in the cells.)
In series [14] the target is Aldo-keto reductase family 1 member B1 (Rattus norvegicus, UniProt P07943). In words: Inhibition of rat aldose reductase.
A short description of series [15]: Oral bioavailability in Sprague-Dawley rat at 3 mg/kg. It counts as ADME, organism-based. As to conditions: in vivo.
The next series is filed under the species Homo sapiens. Briefly: Selectivity ratio of IC50 for human recombinant aldose reductase 1 to IC50 for human CRTh2 receptor. The essentials:
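Ratio of two IC50s from separate assays. […] ALR1 activity was followed at […] as NADPH oxidation, at 22 °C. All reagents except NADPH were preincubated 15 min before NADPH started the reaction. Initial linear rates were corrected for non-enzymatic NADPH oxidation, and % inhibition was taken against no-compound control.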

Series [16] addresses Aldehyde reductase AKR1A1 (Homo sapiens). In words: Inhibition of human recombinant aldose reductase 1 after 15 mins by spectrophotometry analysis.

Cytochrome P450 3A4, sequence (P08684 whole entry): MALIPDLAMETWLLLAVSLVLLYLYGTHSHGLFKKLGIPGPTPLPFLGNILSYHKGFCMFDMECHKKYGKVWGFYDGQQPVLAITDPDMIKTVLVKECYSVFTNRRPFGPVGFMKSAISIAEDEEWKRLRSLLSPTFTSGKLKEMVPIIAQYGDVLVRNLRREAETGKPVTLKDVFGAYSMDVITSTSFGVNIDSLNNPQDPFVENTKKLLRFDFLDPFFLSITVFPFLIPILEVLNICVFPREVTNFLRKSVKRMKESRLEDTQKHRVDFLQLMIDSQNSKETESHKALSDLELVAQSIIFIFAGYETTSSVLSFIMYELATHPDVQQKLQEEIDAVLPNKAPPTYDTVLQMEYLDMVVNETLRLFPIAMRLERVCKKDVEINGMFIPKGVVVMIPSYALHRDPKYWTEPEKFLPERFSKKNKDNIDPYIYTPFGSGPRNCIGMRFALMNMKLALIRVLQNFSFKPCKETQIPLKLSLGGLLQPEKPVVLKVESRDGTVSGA
Prostaglandin G/H synthase 1 (Homo sapiens), sequence (P23219 whole entry): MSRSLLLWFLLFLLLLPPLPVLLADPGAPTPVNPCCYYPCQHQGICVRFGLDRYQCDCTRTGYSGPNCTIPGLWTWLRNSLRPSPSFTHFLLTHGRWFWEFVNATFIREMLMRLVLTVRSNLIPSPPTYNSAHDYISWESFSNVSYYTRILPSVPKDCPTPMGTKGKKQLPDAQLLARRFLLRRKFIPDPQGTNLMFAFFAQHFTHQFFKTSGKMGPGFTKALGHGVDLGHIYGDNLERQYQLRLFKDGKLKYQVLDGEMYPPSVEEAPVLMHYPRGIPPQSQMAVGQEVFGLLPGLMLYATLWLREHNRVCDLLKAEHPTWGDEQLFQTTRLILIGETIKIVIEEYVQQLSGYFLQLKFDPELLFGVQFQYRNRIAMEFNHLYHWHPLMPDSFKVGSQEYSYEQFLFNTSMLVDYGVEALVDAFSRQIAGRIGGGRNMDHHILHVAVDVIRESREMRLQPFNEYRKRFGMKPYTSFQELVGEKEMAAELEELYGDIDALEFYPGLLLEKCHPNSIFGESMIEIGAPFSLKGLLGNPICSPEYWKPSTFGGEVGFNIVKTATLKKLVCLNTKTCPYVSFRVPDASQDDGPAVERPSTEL
Cytochrome P450 2D6, sequence (P10635 whole entry): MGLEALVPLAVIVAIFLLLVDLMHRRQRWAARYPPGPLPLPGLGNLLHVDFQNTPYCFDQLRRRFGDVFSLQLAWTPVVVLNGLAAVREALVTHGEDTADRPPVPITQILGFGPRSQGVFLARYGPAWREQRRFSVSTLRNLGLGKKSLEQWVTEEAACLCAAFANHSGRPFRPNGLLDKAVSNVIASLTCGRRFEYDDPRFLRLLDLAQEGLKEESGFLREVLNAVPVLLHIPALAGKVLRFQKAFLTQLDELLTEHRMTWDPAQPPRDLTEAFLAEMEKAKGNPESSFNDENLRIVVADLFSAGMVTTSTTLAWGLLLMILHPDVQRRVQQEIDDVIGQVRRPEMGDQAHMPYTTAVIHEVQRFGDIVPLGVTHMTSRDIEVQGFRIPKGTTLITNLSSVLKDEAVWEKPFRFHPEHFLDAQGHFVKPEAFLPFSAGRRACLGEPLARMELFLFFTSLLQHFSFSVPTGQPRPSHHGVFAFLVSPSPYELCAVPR

In general, IC50 refers to the concentration that inhibits the measured activity by half. The term hepatocyte CLint denotes a measure of how fast metabolising enzymes remove a compound, apart from limits set by blood flow. The term logD denotes lipophilicity at a set pH, counting ionised and neutral species. Higher therefore signals a more lipophilic compound. By clearance is commonly meant a measure of how efficiently the substance is removed, as volume per time. Low readings indicate a low capacity for elimination, high ones a high capacity for elimination. As a reminder, the half-life is the time needed for the level to fall by half in the phase considered. Read a low half-life as fast loss. Broadly, the bioavailability is dose-corrected exposure relative to a reference, in per cent. For `CC(=O)Nc1cccc2c1c(Sc1ccc(Cl)cc1)c(C)n2CC(=O)O` [AZD1981], the IC50 in series [1] is 4.3 nM; in series [2], 2.51 µM; on Cytochrome P450 2C9 it was more than 10 µM; against Cytochrome P450 1A2 it was more than 10 µM; at Cytochrome P450 2D6, more than 10 µM; at Cytochrome P450 3A4, more than 10 µM. Also, in [12], the half-maximal inhibitory concentration (IC50) came out at 10 nM. The hepatocyte CLint in [3] came to 1 µL/min/1e6 cells. Also, in series [4], the log distribution coefficient (logD) is -0.2. In addition, the inhibition entry in series [5] and in series [11] was “inactive” each time. Moreover, the clearance in [6] came out at 4 mL/min/kg. The Vd in series [7] was found to be 0.5 L/kg. For the same compound, in series [8], the half-life was 114 min. In series [9], this compound came in with a bioavailability of 63%. The outcome in series [10] was inactive.
For the compound `Cc1ccc2c(c1)c(Sc1ccccc1)c(C)n2CC(=O)O`, the IC50 in series [1] worked out at 20 nM; in series [13] it was 25 nM; in [14], 157 nM.
Regarding `CC(=O)Nc1cccc2c1c(S(=O)(=O)c1ccc(Cl)cc1)c(C)n2CC(=O)O`, the 50% inhibitory concentration (IC50) in series [1] came to 7.1 nM; in [2], 4.47 µM; in series [16], 708 nM. In addition, the hepatocyte CLint in series [3] was less than 1 µL/min/1e6 cells. Moreover, the log distribution coefficient (logD) in series [4] is 0.4. In addition, the clearance in [6] worked out at 4 mL/min/kg. Besides, the Vd in series [7] was 0.2 L/kg. The same compound had a half-life in series [8] of 54 min. In [15], this compound returned a bioavailability of less than 10%. For the same compound, the Ratio IC50 in the series listed under Homo sapiens was 100.
